# Test results: PubChem BioAssay AID652011 (Sanford-Burnham Center for Chemical Genomics, 2013)
# Several values for one entry are separate records, joined by “and”; a condition that tells them apart may be missing. Equal entries are not always repeated.
# Molecular target: Endothelial PAS domain-containing protein 1 (Homo sapiens) (UniProt Q99814)
# Experiment: HIF reporter inhibition across pancreatic and renal lines – cell-based, luminescence, MIAPaCa-2, 786-0, panel, SAR follow-up (AID 652011)
# Conditions: MIAPaCa-2/PANC HIF reporter, luciferase luminescence, desferoxamine, overnight, HIF2a PANC, run 1; at 99 µM (top of the series)
# Procedure, shortened: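 Reagent: Desferoxamine added before compound | Doses: Compounds from 10 mM and 0.3125 mM stocks, 1% DMSO final | Times: Overnight seeding and compound exposure, 37 °C, 5% CO2, 10-min detection | Measured by: One-Glo luciferase luminescence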
# Endothelial PAS domain-containing protein 1 (Homo sapiens), sequence (Q99814 whole entry, looked up, the tested form may be a part): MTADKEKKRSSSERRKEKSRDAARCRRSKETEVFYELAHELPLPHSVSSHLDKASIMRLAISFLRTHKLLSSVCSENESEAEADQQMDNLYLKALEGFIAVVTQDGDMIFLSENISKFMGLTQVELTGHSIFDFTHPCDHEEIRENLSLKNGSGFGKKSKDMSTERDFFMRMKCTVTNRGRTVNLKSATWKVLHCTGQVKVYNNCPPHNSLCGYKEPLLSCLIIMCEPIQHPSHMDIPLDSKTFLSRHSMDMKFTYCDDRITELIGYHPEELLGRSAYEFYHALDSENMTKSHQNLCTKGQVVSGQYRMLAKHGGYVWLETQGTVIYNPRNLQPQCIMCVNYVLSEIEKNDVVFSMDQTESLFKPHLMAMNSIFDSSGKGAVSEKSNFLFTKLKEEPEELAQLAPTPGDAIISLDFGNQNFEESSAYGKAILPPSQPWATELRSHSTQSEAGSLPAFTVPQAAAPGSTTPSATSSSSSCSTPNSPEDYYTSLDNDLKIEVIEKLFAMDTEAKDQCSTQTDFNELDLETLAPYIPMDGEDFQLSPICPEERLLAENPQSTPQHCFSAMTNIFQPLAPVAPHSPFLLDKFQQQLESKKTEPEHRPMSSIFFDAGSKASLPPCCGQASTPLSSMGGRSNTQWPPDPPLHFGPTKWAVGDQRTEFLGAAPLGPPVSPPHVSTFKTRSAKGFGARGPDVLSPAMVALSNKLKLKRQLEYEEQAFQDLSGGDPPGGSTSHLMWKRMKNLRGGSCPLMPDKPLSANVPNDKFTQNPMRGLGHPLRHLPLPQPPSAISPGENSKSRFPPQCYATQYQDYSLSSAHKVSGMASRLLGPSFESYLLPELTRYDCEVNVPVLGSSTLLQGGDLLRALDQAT
row,Structure (SMILES),inhibition
1,CCNC(=O)CCc1nc(-c2ccccc2Cl)no1,26%
2,CCNC(=O)CCc1nc(-c2ccc(CC)cc2)no1,-29.7%
3,CC(C)(C)c1ccc(-c2noc(CCC(=O)NC3CCCCC3)n2)cc1,93.4%
4,C=CCNC(=O)CCc1nc(-c2ccc(C(C)(C)C)cc2)no1,56.7%
5,CCCCc1ccc(-c2noc(CCC(=O)NC(C)(C)C)n2)cc1,62.8%
6,CNC(=O)CCc1nc(-c2ccc(C(C)C)cc2)no1,24%
7,CCNC(=O)CCc1nc(-c2ccc(C(C)(C)C)cc2)no1,17.6% and 9.6%
8,CC(C)(C)NC(=O)CCc1nc(-c2ccccc2)no1,35.7%
9,CCc1ccc(-c2noc(CCC(=O)NC)n2)cc1,1.82%
10,CC(C)(C)c1ccc(-c2noc(CCC(=O)O)n2)cc1,119%
11,CNC(=O)CCc1nc(-c2ccc(Cl)cc2)no1,13.4%
12,CC(C)c1ccc(-c2noc(CCC(=O)NC3CC3)n2)cc1,-39.8%
13,CC(C)(C)c1ccc(-c2noc(CCC(=O)NCC3CCCO3)n2)cc1 (stereo not given),53.5%
14,CCN(CC)C(=O)CCc1nc(-c2ccc(C(C)(C)C)cc2)no1,44.3% and 43.4%
15,CC(C)(C)c1ccc(-c2noc(CCC(=O)NC3CCC3)n2)cc1,108%
16,CCCNC(=O)CCc1nc(-c2ccc(C(C)(C)C)cc2)no1,7.88%
17,CCC(C)NC(=O)CCc1nc(-c2ccc(C(C)(C)C)cc2)no1 (stereo not given),-20.2%
18,COc1cccc(NC(=O)CCc2nc(-c3ccc(C(C)(C)C)cc3)no2)c1,118%
19,CCNC(=O)CCc1nc(-c2cccc(F)c2)no1,19.4%
20,CN(C)C(=O)CCc1nc(-c2ccc(C(C)(C)C)cc2)no1,-71.1% and 11.2%
21,CCCCc1ccc(-c2noc(CCC(=O)NC(C)CC)n2)cc1 (stereo not given),45.6%
22,CCc1ccc(-c2noc(CCC(=O)NC(C)(C)C)n2)cc1,-42.9%
23,CCC(C)NC(=O)CCc1nc(-c2ccc(C(C)C)cc2)no1 (stereo not given),12.1%
24,CCCCc1ccc(-c2noc(CCC(=O)NCC)n2)cc1,-29.8%
25,CCC(C)NC(=O)CCc1nc(-c2ccccc2)no1 (stereo not given),63.6%
26,CC(C)(C)c1ccc(-c2noc(CCC(=O)Nc3cccnc3)n2)cc1,118%
27,CCOc1ccc(-c2noc(CCC(=O)NC)n2)cc1,112%
28,CCNC(=O)CCc1nc(-c2ccc(OCC)cc2)no1,-27.3%
29,CNC(=O)CCc1nc(-c2ccc(F)cc2)no1,-27.1%
30,CC(C)NC(=O)CCc1nc(-c2ccc(C(C)(C)C)cc2)no1,80.3%
